The values that follow come from ChEMBL document CHEMBL4145607, “Tamarixetin Exhibits Anti-inflammatory Activity and Prevents Bacterial Sepsis by Increasing IL-10 Production” (J Nat Prod, 2018).

Calls of active or inactive are those of the source. The rule behind the calls is not given here.

One experiment relates to Mus musculus. The experiment in a line: Antiseptic activity in Balb/c mouse model of Escherichia coli K1 infection-induced sepsis assessed as reduction in infiltration of immune cells in lungs at 1 mg/kg, ip pretreated for 1 hr followed by Escherichia coli K1 infection measured after 12 hrs by hematoxylin and eosin staining based microscopic analysis. The experiment is classed as functional, organism-based. In short, it runs like this:
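BALB/c mice were given 1 mg·kg−1 i.p. 1 h before i.p. E. coli K1 (1 × 10^6 CFU per mouse). At 12 h, lungs were perfused and formalin-fixed. Sections were H&E-stained and examined by microscope. Representative of three independent experiments.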

Experiment [1] relates to BMDC. The experiment in a line: Increase in microRNA146a expression in LPS-induced C57BL/6 mouse BMDC at 25 uM pretreated for 30 mins followed by LPS-challenge measured after 6 hrs by qRT-PCR analysis. The experiment is classed as functional, cell-based. In short, it runs like this:
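Total RNA was extracted from BMDCs with TRIzol and reverse transcribed. miR-146a, miR-155 and miR-187 were quantified by real-time qPCR with gene-specific primers.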

Experiment [2] deals with BMDC. The experiment in a line: Inhibition of LPS-induced immune response in C57BL/6 mouse BMDC assessed as increase in IL10 secretion at 25 uM treated 6 hrs post LPS-challenge measured after 60 to 120 mins by ELISA. The experiment is classed as functional, cell-based. In short, it runs like this:
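Bone marrow DCs from 6-week-old female C57BL/6 mice, RBC-lysed, cultured in RPMI-1640/10% FBS with 10 ng/mL rmGM-CSF, 37 °C, 5% CO2. Cells given LPS 50 ng/mL for 6 h, then 25 μM compound added for 30, 60, 90 or 120 min. Supernatant TNF-α, IL-6, IL-10, IL-12p70 measured by sandwich ELISA. Mean ± SEM, compared with LPS-only DCs.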

Experiment [3] has as its system BMDC. The experiment in a line: Inhibition of Escherichia coli DH5alpha infection-induced immune response in C57BL/6 mouse BMDC assessed as reduction in IL-6 secretion at 25 uM pretreated for 60 to 120 mins followed by Escherichia coli DH5alpha infection for 6 hrs by ELISA. The experiment is classed as functional, cell-based. In short, it runs like this: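 C57BL/6 BMDCs received 25 μM compound and E. coli DH5α, 3 × 10^6 CFU·mL−1. Schedules were: compound 30 min before a 6 h infection; co-addition for 6 h; or compound for 30, 60, 90 or 120 min plus 6 h infection. Supernatant TNF-α, IL-6, IL-10 and IL-12p70 were measured by ELISA. At least three experiments in triplicate.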

Regarding `COc1ccc(-c2oc3cc(O)cc(O)c3c(=O)c2O)cc1O` [TAMARIXETIN], the result in the experiment on Mus musculus and in the experiment on BMDC [1] was Active. For the same molecule, the inhibition result in the experiment on BMDC [2] and in the experiment on BMDC [3] was “inactive” in each case.
